MEKK2 mut-MEK5: MEK5 binding signal on mutant MEKK2 PB1, primary screen, biochemical, multiplex bead flow cytometry, Alexa488-MEK5; Alexa488-MEK5 binding to MEKK2 mutant; percent response, % at 10 µM; 0.35% of 290,000 active; AID 1530, 2009; in the data active = percent response above about 24%, passing the limit was not always enough
MEKK3 PB1 HTS: modulators of MEKK3-MEK5 PB1 binding, primary screen, biochemical, wildtype MEKK3, multiplex bead flow cytometry, Alexa488-MEK5; AID 1529, 2009; 1.4% of 290,000 active; bead-based flow cytometry, Alexa488-MEK5 binding to MEKK3; actives lie on both sides; 0 = blocked by unlabeled MEK5, 100 = vehicle; Mitogen-activated protein kinase kinase kinase 3 (Homo sapiens), Q99759; binding response (% of control), % at 10 µM;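 active = binding response more than 3 SD above or below the average of its plate-row segment, actives on both sides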;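 note: Alexa488 bead fluorescence after subtracting the streptavidin-only scavenger bead signal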
Target sequence (Q99759 whole entry, looked up): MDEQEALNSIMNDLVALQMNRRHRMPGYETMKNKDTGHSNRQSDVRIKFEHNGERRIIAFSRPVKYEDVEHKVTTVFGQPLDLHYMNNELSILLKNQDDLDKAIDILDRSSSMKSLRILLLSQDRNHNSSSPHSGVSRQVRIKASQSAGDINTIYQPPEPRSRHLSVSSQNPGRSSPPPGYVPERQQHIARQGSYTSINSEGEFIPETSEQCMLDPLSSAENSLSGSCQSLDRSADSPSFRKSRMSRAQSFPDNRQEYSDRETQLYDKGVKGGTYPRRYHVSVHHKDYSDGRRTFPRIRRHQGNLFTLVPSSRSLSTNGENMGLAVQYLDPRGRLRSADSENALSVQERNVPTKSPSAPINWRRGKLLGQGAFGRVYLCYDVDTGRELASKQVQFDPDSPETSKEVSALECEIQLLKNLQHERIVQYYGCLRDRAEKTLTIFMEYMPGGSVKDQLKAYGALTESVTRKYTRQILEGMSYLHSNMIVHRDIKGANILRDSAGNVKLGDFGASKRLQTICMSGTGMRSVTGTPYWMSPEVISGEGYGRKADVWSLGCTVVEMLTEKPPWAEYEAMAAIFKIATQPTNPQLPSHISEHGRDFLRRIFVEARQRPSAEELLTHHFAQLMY
Apaf-1 inh: inhibitors of human Apaf-1 apoptosome, primary screen, biochemical, DEVD-Rh110 fluorescence, uHTS; reconstituted apoptosome caspase-3 activity; 0.71% of 330,000 active; inhibition, % at 20 µM; active = inhibition of at least 40% at 20 µM
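System – cell-free apoptosome with Apaf-1, procaspase-3 and caspase-9 · Buffer or medium – pH 7.5 Hepes buffer with CHAPS, BSA, DTT · Also added – cytochrome c with DEVD-Rh110 · Times – 30 min compound preincubation, 50 min activation, room temperature · Technique – Rh110 fluorescence intensity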
MEKK2 WT-MEK5: modulators of MEK5 binding to wildtype MEKK2, primary screen, biochemical, multiplex bead flow cytometry, Alexa488-MEK5; Mitogen-activated protein kinase kinase kinase 2 (Homo sapiens), Q9Y2U5; Alexa488-MEK5 binding to MEKK2 WT; actives lie on both sides; binding response (% of control), % at 10 µM; 1.1% of 290,000 active; AID 1531, 2009; in the data active = binding response below about 67% or above about 130%
UBC13 inh: UBC13 polyubiquitin chain formation inhibitors, primary screen, biochemical, TR-FRET, uHTS; AID 485273, 2010; Ubiquitin-conjugating enzyme E2 N (Homo sapiens), P61088; inhibition, % at 20 µM; 0.47% of 330,000 active; in the data active = inhibition above about 45%, passing the limit was not always enough
Apaf-1 inh conf2: Apaf-1 inhibitors, single-dose retest, confirmation, biochemical, fluorescence, DEVD-Rh110, 20 µM; 25% of 1,800 active; AID 504614, 2011; shares compounds with Apaf-1 inh; inhibition, % at 20 µM; reconstituted apoptosome, caspase-3 DEVD-Rh110 fluorescence;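 active = mean inhibition of at least 40% at 20 µM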
Rh110 quench: Rh110 fluorescence interference by putative Apaf-1 inhibitors, confirmation, artefact control for Apaf-1 inhibitor project, biochemical, 20 µM. 1,800 tested, under 10 active. shares compounds with Apaf-1 inh. quenched caspase reaction. activation (fluorescence interference), % at 20 µM;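 active = signal rise of 40% or more at 20 µM, treated as a fluorescence artifact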
Fluor interf inh: fluorescence interference of Apaf-1 inhibitor hits, dose response, artefact control for Apaf-1 inhibitor project; IC50, µM; shares compounds with Apaf-1 inh; 460 tested, under 10 active; fluorescence interference counterscreen, Apaf-1 assay format; call rule not given here
Numbers stand for hits. A selection: hits, their analogues and other compounds. The true share with any hit is near 2.9%.

Screening CC(C)(C)NC(=O)C[C@H]1C[C@H](C(=O)N2CCOCC2)[C@@]2(CCC3CCCC3)c3[nH]c4ccc(Cl)cc4c3CCN2C1=O returned Apaf-1 inh 44, Apaf-1 inh conf2 inactive and Rh110 quench inactive.
`CCC(C)n1c(NC(=O)c2ccccc2)c(C#N)c2nc3ccccc3nc21` (centres undefined) gave MEKK2 mut-MEK5 inactive, MEKK3 PB1 HTS inactive, Apaf-1 inh 93, MEKK2 WT-MEK5 inactive, UBC13 inh inactive, Apaf-1 inh conf2 inactive and Rh110 quench inactive.
`CCOC(=O)N1CCN(C(=O)COC(=O)c2cc(C)ccc2C)CC1` gave Apaf-1 inh inactive and UBC13 inh inactive.
For C[C@@H]1C=CC(=O)O[C@@H]1c1ccc(Cl)cc1 the results were MEKK2 mut-MEK5 inactive, MEKK3 PB1 HTS inactive, Apaf-1 inh inactive, MEKK2 WT-MEK5 inactive and UBC13 inh inactive.
CC(C)C(=O)NC(c1cccs1)c1cc([N+](=O)[O-])c2cccnc2c1O (centres undefined) was read as MEKK2 mut-MEK5 inactive, MEKK3 PB1 HTS inactive, Apaf-1 inh 68.3, MEKK2 WT-MEK5 inactive, UBC13 inh inactive, Apaf-1 inh conf2 inactive and Rh110 quench inactive.
For N#Cc1ccc(NC(=O)COC(=O)CSc2nnc(-c3ccc(Cl)cc3)o2)cc1 the results were MEKK2 mut-MEK5 inactive, MEKK3 PB1 HTS inactive, Apaf-1 inh inactive, MEKK2 WT-MEK5 inactive and UBC13 inh inactive.
Screening Cc1ccccc1N=Cc1cccc(O)c1O returned MEKK2 mut-MEK5 inactive, MEKK3 PB1 HTS inactive, Apaf-1 inh 74, MEKK2 WT-MEK5 inactive, UBC13 inh inactive, Apaf-1 inh conf2 inactive and Rh110 quench inactive.
`COc1ccc(S(=O)(=O)/N=C2\C=C(Nc3ccc(O)cc3)C(=O)c3ccccc32)cc1` gave MEKK2 mut-MEK5 inactive, MEKK3 PB1 HTS inactive, Apaf-1 inh 96.4, MEKK2 WT-MEK5 inactive, UBC13 inh inactive, Apaf-1 inh conf2 98.0, Rh110 quench inactive and Fluor interf inh inactive.
O=C(C[C@H]1C[C@H](C(=O)N2CCOCC2)[C@@]2(CCC3CCCC3)c3[nH]c4cc(-c5ccco5)ccc4c3CCN2C1=O)NCCCn1ccnc1 was read as Apaf-1 inh 62, Apaf-1 inh conf2 inactive and Rh110 quench inactive.
Screening CC1(C)Oc2ccc(C(=O)N/N=C/c3ccc(O)cc3)cc2NC1=O returned MEKK2 mut-MEK5 inactive, MEKK3 PB1 HTS inactive, Apaf-1 inh inactive, MEKK2 WT-MEK5 inactive and UBC13 inh inactive.
For CCN(C(=O)COC(=O)c1cccc(-n2cnnn2)c1)C1CCCCC1 the results were MEKK2 mut-MEK5 inactive, MEKK3 PB1 HTS inactive, Apaf-1 inh inactive, MEKK2 WT-MEK5 inactive and UBC13 inh inactive.
For COc1ccccc1CN1CC(C(=O)NCc2cc(F)cc(C(F)(F)F)c2)CCC1=O (centres undefined) the results were MEKK2 mut-MEK5 inactive, MEKK3 PB1 HTS inactive, Apaf-1 inh inactive, MEKK2 WT-MEK5 inactive and UBC13 inh inactive.
Cc1ccc(-n2nc3c(c2NC(=O)c2ccco2)CS(=O)(=O)C3)cc1C was read as MEKK2 mut-MEK5 inactive, MEKK3 PB1 HTS inactive, Apaf-1 inh inactive, MEKK2 WT-MEK5 inactive and UBC13 inh inactive.
`Cc1ccc(-n2nc3ccc(N)cc3n2)c(C)c1` gave MEKK2 mut-MEK5 inactive, MEKK3 PB1 HTS inactive, Apaf-1 inh 68, MEKK2 WT-MEK5 inactive, UBC13 inh inactive, Apaf-1 inh conf2 inactive and Rh110 quench inactive.
`C=CCSc1nc(-c2ccccc2)c(C#N)c(=O)[nH]1` gave MEKK2 mut-MEK5 inactive, MEKK3 PB1 HTS inactive, Apaf-1 inh inactive, MEKK2 WT-MEK5 inactive and UBC13 inh inactive.
Screening CCOc1cc(C(c2c(C)[nH][nH]c2=O)c2c(C)[nH][nH]c2=O)ccc1OS(=O)(=O)c1ccc(C)cc1 returned MEKK2 mut-MEK5 inactive, MEKK3 PB1 HTS inactive, Apaf-1 inh 40.6, MEKK2 WT-MEK5 inactive, UBC13 inh inactive, Apaf-1 inh conf2 inactive and Rh110 quench inactive.
For Oc1ccc2cccnc2c1 the results were MEKK2 mut-MEK5 inactive, MEKK3 PB1 HTS inactive, Apaf-1 inh inactive, MEKK2 WT-MEK5 inactive and UBC13 inh inactive.
Screening COc1cccc(C(=O)OCC(=O)Nc2cc(C)c(C)cc2[N+](=O)[O-])c1 returned MEKK2 mut-MEK5 inactive, MEKK3 PB1 HTS inactive, Apaf-1 inh inactive, MEKK2 WT-MEK5 inactive and UBC13 inh inactive.
CCCN1CCN(C(=O)C2CCN(S(=O)(=O)c3c(C)noc3/C=C/c3ccc(C)cc3)CC2)CC1 was read as MEKK2 mut-MEK5 inactive, MEKK3 PB1 HTS inactive, Apaf-1 inh 61, MEKK2 WT-MEK5 inactive, UBC13 inh inactive, Apaf-1 inh conf2 inactive and Rh110 quench inactive.
`Cc1cccc2sc(N(CCCN(C)C)C(=O)c3ccc(S(=O)(=O)N4CCc5ccccc5C4)cc3)nc12` gave MEKK2 mut-MEK5 51.0, MEKK3 PB1 HTS inactive, Apaf-1 inh 62.6, MEKK2 WT-MEK5 216.0, UBC13 inh inactive, Apaf-1 inh conf2 inactive and Rh110 quench inactive.
`O=C(C[C@H]1C[C@H](C(=O)N2CCCCC2)[C@@]2(CCc3ccccc3)c3[nH]c4cc(-c5ccco5)ccc4c3CCN2C1=O)NCCN1CCOCC1` gave Apaf-1 inh 48, Apaf-1 inh conf2 inactive and Rh110 quench inactive.
O=C(NC1C2CCCC1CN(C1CC1)C2)c1ccc(Cl)cc1 (centres undefined) was read as MEKK2 mut-MEK5 inactive, MEKK3 PB1 HTS inactive, Apaf-1 inh inactive, MEKK2 WT-MEK5 inactive and UBC13 inh inactive.
Screening O=C(NCCN1CCN(C(=O)c2cccc(OC(F)F)c2)CC1)c1cccc(OC(F)F)c1 returned Apaf-1 inh inactive and UBC13 inh inactive.
`Cc1nn(C)c(C(=O)N/N=C/c2ccc(-c3ccccc3)cc2)c1Cl` gave MEKK2 mut-MEK5 inactive, MEKK3 PB1 HTS inactive, Apaf-1 inh inactive, MEKK2 WT-MEK5 inactive and UBC13 inh inactive.
For COc1ccc2c(CCNC(=O)Nc3ccccc3)c[nH]c2c1 the results were MEKK2 mut-MEK5 inactive, MEKK3 PB1 HTS inactive, Apaf-1 inh inactive, MEKK2 WT-MEK5 inactive and UBC13 inh inactive.

Source: PubChem
